The list is not random: actives were taken first. Their share in the collection is about 3.5%.
hK5 inh: human KLK5 protease inhibitors, primary screen, biochemical, 1536-well; recombinant hK5, fluorogenic AMC substrate cleavage; inhibition, % at 5 µM; 210,000 tested, 0.59% active;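 active means inhibition of 40% or more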;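 further: 0% = enzyme controls without compound and 100% = no-enzyme blanks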
FXIa inh 1536: human FXIa protease inhibitors, primary screen, biochemical, 1536-well; Coagulation factor XI (Homo sapiens), P03951; purified FXIa, Boc-Glu-Ala-Arg-AMC fluorogenic substrate; inhibition, % at 5 µM; 220,000 tested, 0.14% active; AID 798, 2007;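 active means inhibition of at least 40%; inactive means inhibition below 40%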;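 further: fluorescence of freed AMC excited at 355 nm; 0% = enzyme without compound and 100% = no enzyme blank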
AHR activator: AHR activators, primary screen, cell-based, luminescence, luciferase reporter, human; 320,000 tested, 2.5% active; AHR-responsive luciferase reporter cells; activation, % at 5 µM; Aryl hydrocarbon receptor (Homo sapiens), P35869; in the data active means activation above about 47%;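 further: 0% = vehicle wells and 100% = reference agonist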
STAT3 activator: IL-6 driven STAT3 reporter potentiators, primary screen, U3A cells, luciferase, luminescence, MLSCN library; AID 871, 2007; activation (% of control), % at 5.6 µM; 190,000 tested, 0.91% active; IL-6 STAT3-luciferase reporter; 100% = signal with IL-6 EC80 alone;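 active means activation above the screen-wide mean of compound activation plus 3 SD, cut at about 130% in these data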;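 further: 0% = background luminescence of wells with medium and substrate only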
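Test system: STAT3-luciferase reporter U3A cells; Detection: reporter luminescence signal; Times: 1 h compound pre-exposure, 6 h IL-6 stimulation, 37 °C; Benchmarks: IL-6-only high control; Also added: IL-6 stimulus at 33 ng/mL final.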
FXIIa inh: human FXIIa protease inhibitors, primary screen, biochemical, 1536-well. purified FXIIa, Boc-QGR-AMC fluorogenic substrate, 2 h. inhibition, % at 5 µM. 220,000 tested, 0.3% active. AID 800, 2007; in the data active means inhibition above about 40%;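 further: 0% = enzyme with no compound and 100% = blank without enzyme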
Target sequence (P00748 20-372 limits assumed): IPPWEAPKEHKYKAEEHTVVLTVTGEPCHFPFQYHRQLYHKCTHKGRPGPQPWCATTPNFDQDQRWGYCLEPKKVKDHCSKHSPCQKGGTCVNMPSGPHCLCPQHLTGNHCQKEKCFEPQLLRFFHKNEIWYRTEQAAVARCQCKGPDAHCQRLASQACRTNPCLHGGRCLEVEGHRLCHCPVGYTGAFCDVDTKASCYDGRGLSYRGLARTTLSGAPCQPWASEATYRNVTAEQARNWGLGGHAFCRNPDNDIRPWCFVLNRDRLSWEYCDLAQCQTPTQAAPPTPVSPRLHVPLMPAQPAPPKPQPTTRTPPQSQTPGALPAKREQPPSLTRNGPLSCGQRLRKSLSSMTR
Target sequence (P00748 373-615 limits assumed): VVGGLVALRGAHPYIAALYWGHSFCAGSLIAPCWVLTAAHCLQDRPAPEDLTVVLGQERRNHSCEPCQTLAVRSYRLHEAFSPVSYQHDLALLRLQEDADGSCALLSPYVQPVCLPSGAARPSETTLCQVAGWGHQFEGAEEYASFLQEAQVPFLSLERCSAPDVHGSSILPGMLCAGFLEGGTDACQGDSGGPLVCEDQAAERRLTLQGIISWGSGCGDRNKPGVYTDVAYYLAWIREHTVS
thrombin 1536: human alpha-thrombin inhibitors, primary screen, counter-screen for coagulation protease inhibitor project, biochemical, 1536-well, fluorogenic AMC substrate; Prothrombin (Homo sapiens), P00734; Boc-VPR-AMC fluorogenic substrate cleavage; inhibition, % at 5 µM; 220,000 tested, 0.26% active;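 active means inhibition at or above 40%; inactive means inhibition below 40%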;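 further: 0% = enzyme with no compound and 100% = wells without enzyme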
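System – human alpha-thrombin protein · Reagent – Boc-VPR-AMC substrate, 15 µM final · Compound – 5 µM single dose in 0.2% DMSO · Schedule – reaction at room temperature · Technique – AMC fluorescence at 355 nm excitation and 460 nm emission · Read-out basis – % inhibition relative to enzyme controls and enzyme-free blanks · Control set – no-compound enzyme wells and no-enzyme blanks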
AHR act cf: AHR activators, confirmation, cell-based, luminescence, luciferase reporter, human | shares compounds with AHR activator | human cells, AHR-responsive luciferase reporter | activation, % at 9 µM | 2,300 tested, 87% active | AID 2845, 2010; in the data active means activation above about 49%;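 further: HepG2 hepatoma cells carrying a DRE-driven firefly luciferase reporter; 0% = vehicle wells and 100% = reference agonist wells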
PXR counter: human PXR activators, counter-screen for AHR activator project, cell-based, luciferase luminescence; cell-based PXR reporter; activation, % at 11.6 µM; 2,300 tested, 88% active; shares compounds with AHR activator; in the data active means activation above about 11%;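 further: human hepatoma DPX-2 cells expressing full-length human PXR; 0% = DMSO and 100% = reference agonist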
* hit, by the source's call; . = no result shown.

SMILES	hK5 inh	FXIa inh 1536	AHR activator	STAT3 activator	FXIIa inh	thrombin 1536	AHR act cf	PXR counter
COc1ccc(NC(=O)Cn2nc(C(F)(F)F)c3c2CCCC3)cc1OC	-4.2	18.4	1.8	81.4	28.1	0.4	.	.
O=C(Nc1ccc(OC(F)(F)F)cc1)c1ccc2nc[nH]c2c1	.	.	95.8*	.	.	.	136.5*	12.4*
CC(=O)Nc1sc2c(c1-c1nc3ccccc3s1)CCN(C(C)C)C2	3.9	3.0	172.0*	.	13.2	0.0	69.7*	.
COc1ccccc1NS(=O)(=O)c1cc(Cl)ccc1OC	-22.6	18.3	12.8	90.9	18.7	4.2	.	.
CCN(c1ccc(C(=O)CN2C(=O)NC3(CCOc4ccccc43)C2=O)cc1)S(C)(=O)=O (stereo unspecified)	.	.	18.6	.	.	.	.	.
Cc1n[nH]c(C)c1N=Nc1ccc(Br)cc1	-4.7	-4.3	131.7*	100.8	1.2	-2.6	123.1*	20.2*
O=C(NNc1c(Cl)cc(Cl)cc1Cl)C1CCC1	-13.2	-5.6	-0.1	103.7	-0.1	-7.8	.	.
O=C(Nc1ccc(F)cc1)C1CCCN(C2=NS(=O)(=O)c3ccccc32)C1 (stereo unspecified)	.	.	0.1	.	.	.	.	.
O=C(Nc1cccnc1)Nc1cc(Cl)cc(Cl)c1	.	0.4	113.0*	101.8	6.1	-2.8	61.8*	.
CCN(C(=O)COC(=O)/C=C/c1ccco1)C1CCCCC1	.	.	-1.7	.	.	.	.	.
Cc1ccc(NCc2nc3ccccc3n2C)cc1	-0.8	-6.1	79.9*	126.6	-2.7	-11.5	66.0*	11.6*
Nc1nnc(-c2ccccc2[N+](=O)[O-])o1	.	0.1	-1.7	96.3	6.7	-2.9	.	.
Oc1cccc(-c2nc3ccccc3s2)c1	62.5*	14.1	85.8*	41.6	11.5	104.0*	58.3*	12.0*
COc1ccc(C2=NCCn3nc4cc(C(F)(F)F)ccc4c32)cc1	.	.	79.8*	.	.	.	69.2*	41.6*
Cc1nc(NC(=O)c2ccc(Cl)cc2)nc2cc3c(cc12)OCO3	-4.2	5.2	91.3*	99.3	7.5	-1.4	71.0*	16.7*
CCOc1ccc2c(c1)c(N=O)c(O)n2C	-11.3	-0.4	94.2*	101.7	-7.0	-4.4	62.2*	10.3*
CC1CCC2(CC1)NC(=O)N(Cc1cccc(C(F)(F)F)c1)C2=O (stereo unspecified)	0.8	-7.1	-1.6	109.6	10.3	-14.2	.	.
COc1cc(NC(=O)Cn2ccsc2=N)cc(OC)c1	-3.5	3.2	3.1	.	5.8	-3.6	.	.
Cn1cc(/C=C2\SC(=O)N(c3ccccc3)C2=O)c2ccccc21	-2.0	7.6	98.5*	110.5	-3.2	7.0	69.0*	19.9*
Cc1nn(Cc2c(F)c(F)c(F)c(F)c2F)c(C)c1NC(=O)c1nn(C)c(C)c1Br	.	.	-2.2	.	.	.	.	.
Cc1nn(C(=O)c2cccs2)c(N)c1-c1ccccc1	-1.1	4.4	-0.6	105.0	13.6	-3.8	.	.
CC(=O)c1cc(O)c2ccccc2c1O	-23.0	-1.7	89.7*	.	3.7	0.5	117.7*	9.0
COC(=O)[C@@H](NC(=O)NCCC1=CCCCC1)C(C)C	-2.8	0.7	-0.2	.	6.7	1.6	.	.
COc1ccc(/C=N/n2cc(-c3ccc(OC)cc3)nc2N)cc1	-5.3	-10.6	10.7	86.8	9.3	-4.3	.	.
NNC(=O)c1ccc(COc2cccc3ccccc23)cc1	-10.0	1.1	25.4	94.6	10.9	-11.9	.	.
SMILES	hK5 inh	FXIa inh 1536	AHR activator	STAT3 activator	FXIIa inh	thrombin 1536	AHR act cf	PXR counter
Cc1ccc2nc(SCc3nc4c(cnn4-c4ccccc4)c(=O)[nH]3)[nH]c2c1	-76.0	-4.6	120.5*	101.3	4.6	-6.0	29.3	37.1*
Cc1ccc(-c2nnc(Nc3ccc4c(c3)OCO4)c3ccccc23)cc1S(N)(=O)=O	-0.1	-0.2	36.5	97.9	11.1	1.7	.	.
Cc1ccc(NC(=O)c2noc3c2CCc2ccccc2-3)cc1	-0.9	7.0	101.8*	114.1	23.4	0.4	133.0*	20.3*
O=C(Nc1ccccc1)N1CC=C(c2ccccc2)CC1	-12.2	7.6	-5.5	86.9	18.0	0.0	.	.
O=[N+]([O-])c1ccccc1-c1nc(-c2ccc(Br)o2)no1	-19.7	7.7	112.1*	106.3	9.8	0.5	109.2*	47.1*
COCc1cc(=O)[nH]c(N2CCN(Cc3ccc4c(c3)OCO4)CC2)n1	.	.	3.3	.	.	.	.	.
O=C(CCN1C(=O)C2CCCCC2C1=O)Nc1ccc(Br)cc1F (stereo unspecified)	.	.	1.0	.	.	.	.	.
CCN(CC1CCCO1)C(=O)CCc1nnc(CCc2ccccc2OC)o1 (stereo unspecified)	.	.	2.3	.	.	.	.	.
COc1ccc(Nc2nccc(-c3ccc(C#N)cc3)n2)cc1	.	.	80.3*	.	.	.	54.2*	16.0*
C=CCN1C(=O)/C(=C2/C(=O)N(CC(=O)O)c3ccccc32)S/C1=N/c1nccs1	-74.6	18.1	.	107.8	22.4	11.7	.	.
O=C(Nc1ccccc1C(=O)N/N=C/c1ccncc1)c1ccccc1	7.7	-1.1	101.4*	44.8	9.4	3.2	40.7	36.5*
CCOC(=O)N1CCC(NC(=O)c2cccn3c(=O)c4cc(Br)ccc4nc23)CC1	-70.7	2.9	90.3*	97.1	7.2	-0.1	111.0*	18.1*
COc1cc2c(cc1NC(=O)c1cc(-c3cccnc3)nc3ccc(C)cc13)oc1ccccc12	6.8	-6.7	6.0	100.0	-0.1	-1.9	.	.
CC(=O)c1c(C)[nH]c(C(=O)NCCc2ccccc2)c1C	2.1	5.3	116.3*	96.0	14.9	-1.2	70.0*	78.8*
Brc1ccc(-c2noc(COc3ccc4ccccc4c3)n2)o1	-18.6	0.9	7.4	111.2	11.2	-2.5	.	.
Cc1c(C(=O)Nc2nccs2)oc2ccc(Br)cc12	.	.	86.5*	.	.	.	132.2*	21.8*
COc1ccc(Nc2nccc(-c3cccc(N)c3)n2)cc1	.	.	132.2*	.	.	.	54.5*	30.4*
CSc1ccc(C2Nc3ccccc3-c3cc(C)nn32)cc1 (stereo unspecified)	-15.1	0.8	101.4*	97.5	9.3	4.5	100.1*	28.8*
NC1=NC(=O)/C(=C/c2cn(Cc3ccccc3)c3ccccc23)S1	-5.6	8.6	115.5*	97.7	6.6	-2.6	87.3*	25.1*
COc1ccc(C(=O)Nc2ccccc2C(=O)N/N=C/c2ccco2)cc1	-11.7	7.7	137.4*	60.4	8.1	1.8	99.7*	29.2*
Cc1c(Cc2ccc3c(c2)OCO3)sc(NC(=O)c2cccc3ccccc23)c1C(N)=O	-5.1	8.5	103.4*	106.1	15.8	3.6	60.1*	57.8*
CC(=O)c1c(C)nc(-c2ccc(Cl)cc2)nc1NC(=O)C(C)C	29.9	2.2	115.7*	112.8	1.6	31.9	136.9*	45.5*
